Only a selection was taken, and hits are over-represented in it overall.
XBP1 UPR activ – activators of adaptive arm of unfolded protein response (XBP1) | CHO-XBP1 luciferase reporter, IRE1-XBP1 UPR activation, luminescence; percent of tunicamycin response, DMSO as zero | activation, % at 20 µM | 0.33% of 330,000 active | AID 463104;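 active means versus positive control, 20 µM dose yields 30% or more activation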;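 further: 100% = tunicamycin at 10 µg/mL and 0% = DMSO only wells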
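Material: CHO-XBP1 cells stably carrying IRE1-XBP1-driven luciferase reporter / Amount: 1000 cells per well / Compound: 20 µM, 1% DMSO / Times: 6 h treatment, 37 °C / Detection: luciferase luminescence / Measure: % activation of reporter signal versus tunicamycin and DMSO controls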
CHOP inhibitor – blocks CHOP induction under ER stress | inhibition, % at 10 µM | 3.8% of 220,000 active | CHO-K1 CHOP-promoter luciferase, tunicamycin-induced, 15-18 h;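 active means compounds that reduced the stress-induced luciferase reporter signal by more than about 70% of percent inhibition, limit read from the data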;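 further: 0% = tunicamycin plus vehicle and 100% = wells without tunicamycin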
UPR CHOP act – activators of apoptotic arm of unfolded protein response (CHOP); 0.34% of 330,000 active; AID 449763; activation, % at 10 µM; CHO-CHOP luciferase reporter, UPR activation, luminescence; percent of tunicamycin response over DMSO baseline;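 active means at 10 µM dose, activation of 40% or more, normalized to positive control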;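 further: 100% = tunicamycin at 10 µg/mL and 0% = DMSO alone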
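Assay system: CHO-CHOP cells, stable luciferase reporter of PERK-eIF2a-CHOP signalling / Buffer or medium: F12 plus 10% serum / Compound dosing: one dose, 10 µM in 0.5% DMSO / Times: 6 h compound treatment, 37 °C / Technique: luciferase luminescence / Read-out: % reporter activation, DMSO baseline versus tunicamycin full activation / Benchmarks: tunicamycin and DMSO controls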
TLR4 MyD88 comp – inhibitors of human TLR4-MyD88 binding | inhibition, % at 8.4 µM | HeLa CL3-4 TLR4/MyD88 BLA complementation, FRET ratio | O00206+Q99836 | 0.18% of 200,000 active; in the data active means inhibition above about 25%;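 further: 0% = vehicle and 100% = reference inhibitor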
NOD2 RIPK2 PPI – NOD2-RIPK2 protein interaction inhibition; CHO BLA complementation NOD2-RIPK2, CCF4 ratio; 0.38% of 360,000 active; inhibition, % at 4.98 µM; AID 624267; O43353; in the data active means inhibition above about 21%;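 further: 0% = vehicle only and 100% = reference blocker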
Target sequence (O43353 whole entry, looked up): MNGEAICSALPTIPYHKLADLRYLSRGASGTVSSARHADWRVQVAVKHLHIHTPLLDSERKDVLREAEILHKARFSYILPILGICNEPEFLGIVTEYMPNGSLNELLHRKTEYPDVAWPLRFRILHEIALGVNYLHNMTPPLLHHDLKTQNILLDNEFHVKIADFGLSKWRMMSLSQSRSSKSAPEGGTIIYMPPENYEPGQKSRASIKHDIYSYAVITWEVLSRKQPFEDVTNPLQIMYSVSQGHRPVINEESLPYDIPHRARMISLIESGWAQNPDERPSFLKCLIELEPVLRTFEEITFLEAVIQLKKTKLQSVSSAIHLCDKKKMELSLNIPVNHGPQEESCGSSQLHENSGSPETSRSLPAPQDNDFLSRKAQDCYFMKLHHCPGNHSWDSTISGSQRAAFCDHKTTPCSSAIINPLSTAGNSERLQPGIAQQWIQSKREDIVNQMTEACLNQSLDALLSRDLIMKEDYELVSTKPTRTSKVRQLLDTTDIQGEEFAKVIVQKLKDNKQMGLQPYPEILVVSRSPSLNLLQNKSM
TLR9-MyD88 inh – TLR9-MyD88 interaction inhibition. Q9NR96+Q99836. CHO BLA complementation TLR9-MyD88, CCF4 FRET ratio. inhibition, % at 4.98 µM. 0.21% of 340,000 active;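 active means inhibition above the mean over all tested compounds plus 3 SD, cut at about 21% in these data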;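 further: 0% = DMSO only wells and 100% = clavulanate BLA inhibitor control wells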
* = called active by the depositor; . = not tested or not shown.

SMILES | XBP1 UPR activ | CHOP inhibitor | UPR CHOP act | TLR4 MyD88 comp | NOD2 RIPK2 PPI | TLR9-MyD88 inh
O=C(CN1C(=O)/C(=C\c2cccc(Cl)c2)Oc2ccccc21)N1CCN(c2ccccn2)CC1 | 29 | 100* | 5 | 4 | . | .
Cc1cc(Cl)ccc1OC(C)C(=O)Nc1ccc([N+](=O)[O-])cn1 (stereo not drawn) | -5 | 75* | 0 | 11 | -14 | 6
COC(=O)c1cccc(Cn2cc([N+](=O)[O-])cn2)c1 | 0 | 13 | -2 | -9 | . | .
Cc1ccc(S(=O)(=O)NC(c2ccccc2)C(C)C(=O)n2nc(C)cc2C)cc1 (stereo not drawn) | -6 | 73* | -1 | -17 | 4 | -9
CC1=C(C(=O)OCc2ccccc2)C(c2cccnc2)c2c(n(C)c(=O)n(C)c2=O)N1 (stereo not drawn) | 0 | 85* | -1 | -6 | -13 | -7
O=c1cc(-c2ccccc2)[nH]n1-c1ccccc1 | . | . | . | . | -6 | -4
CCC(CC)c1nnc(NC(=O)c2cc([N+](=O)[O-])ccc2N2CCOCC2)s1 | -4 | . | 2 | . | -5 | -14
Cc1cc2c3c(c1)C(C)CC(C)(C)N3C(=O)C2=O (stereo not drawn) | 9 | -19 | 0 | 7 | -2 | -2
O=S(Cc1ccc(Br)cc1)Cc1nnc(SCc2c(F)cccc2Cl)n1-c1ccccc1 (stereo not drawn) | -2 | 74* | 4 | 0 | 1 | 0
c1ccc2c(c1)ncn2CCCCOc1ccc2c(c1)CCC2 | 2 | 70* | -1 | 4 | -7 | 5
CN1/C(=C\C(=O)Nc2ccc(Br)cc2)C(C)(C)c2ccccc21 | 1 | 82* | 3 | 6 | -3 | -2
CC1=CC(=NOC(=O)/C=C/c2ccccc2)C=C(C)C1=O | 1 | 21 | 1 | 0 | 6 | -3
CCCCCCOC(=O)C(C#N)c1nc2ccccc2nc1N1CCOCC1 (stereo not drawn) | -1 | 94* | -1 | 2 | -11 | 0
COc1ccc(C(=O)NCCc2nnc3ccc(SCC(=O)NCCc4ccc(OC)c(OC)c4)nn23)cc1 | -4 | . | 0 | . | -5 | 5
Cc1nc(C)n(CCNS(=O)(=O)c2ccc(C)c(C)c2)n1 | -6 | . | 2 | . | -10 | -4
Cc1cc(=O)oc(C)c1C(=O)OCC(=O)c1ccc2ccccc2c1 | -3 | 71* | -1 | -3 | -8 | -7
CCn1cc(Br)c(-c2nc3ccccc3c(=O)n2N)n1 | 1 | 90* | 2 | 1 | -4 | 0
COc1ccc(N(C(=O)c2cnccn2)C(C(=O)NC2CCCCC2)c2ccc(Cl)cc2)cc1 (stereo not drawn) | 3 | . | 2 | 3 | -4 | 3
COc1cccc(NC(=O)N(C)C[C@H]2OCc3cnnn3CCCC(=O)N([C@H](C)CO)C[C@@H]2C)c1 | . | . | . | . | 9 | -3
CCOC(=O)c1ccccc1NC(=O)CSc1ncc(C(=O)OCC)c(N)n1 | 0 | 75* | 0 | -9 | -4 | -4
CC(C)C1COC(c2cccn2Cc2ccccc2Cl)=N1 (stereo not drawn) | -3 | 4 | -2 | 13 | 1 | 1
Cc1cc(C)n(CCC(=O)N/N=C/c2c(O)ccc3ccccc23)n1 | -1 | 88* | -1 | . | 7 | 3
Cc1nn(C)cc1-c1csc(N)n1 | 0 | -18 | -1 | 4 | 8 | 1
O=C(N/N=C/c1c(O)ccc2ccccc12)c1cccc(C(F)(F)F)c1 | 1 | 78* | 3 | 2 | 14 | 9
COc1cc(CNCc2cc(OC)c(OC)c(OC)c2)cc(OC)c1 | -3 | . | 0 | . | -13 | 3
SMILES | XBP1 UPR activ | CHOP inhibitor | UPR CHOP act | TLR4 MyD88 comp | NOD2 RIPK2 PPI | TLR9-MyD88 inh
Cc1ccc(NC(=O)C(C)c2ccc(-c3ccccc3)c(F)c2)cc1 (stereo not drawn) | -2 | 73* | -1 | 0 | 5 | 2
Cc1ccc(C(=O)N2CCN(S(=O)(=O)c3ccccc3)CC2)s1 | -2 | . | -1 | . | -5 | -9
COC(=O)c1cc2c(ccn2-c2ccc(F)cc2)n1CC(C)C | 5 | 23 | 0 | -6 | 2 | -2
CO[C@H]1CN(C)C(=O)c2cc(NC(=O)C3CCOCC3)ccc2OC[C@H](C)N(Cc2nccs2)C[C@H]1C | . | . | . | . | -4 | .
C=CCn1c(SCc2c(F)cccc2Cl)nnc1-c1ccco1 | 2 | 15 | 2 | -8 | 0 | -2
CCOc1ccc(NC(=O)c2cn(CC(C)C)c(=O)c3c2c2ccccc2n3C)cc1 | 7 | 90* | 1 | -4 | 1 | 4
CN1CCCC(C)(C(=O)Nc2ccc3scnc3c2)C1 (stereo not drawn) | . | . | . | . | 10 | .
CSc1ccc(S(=O)(=O)NCC(=O)OCC(=O)N(C)CC(=O)Nc2ccc(F)cc2)cc1[N+](=O)[O-] | . | . | . | . | -1 | 3
Cc1cn([C@H]2C[C@H](O)[C@@H](CNCC3=Cc4cc(O)ccc4OC3)O2)c(=O)[nH]c1=O | . | . | . | . | -4 | -1
C#CCNC(=O)C1=C[C@@H](c2ccc(C#C)cc2)C[C@@H](OCc2ccc(CO)cc2)O1 | -3 | . | 1 | . | 5 | -4
CCOC(=O)Cc1csc(NC(=O)c2csc3c2CCCC3)n1 | 0 | 76* | 1 | 13 | -11 | -7
O=C(Nc1nc(-c2ccccc2)cs1)c1ccc(Br)o1 | 5 | 74* | 6 | -3 | -5 | 12
Cc1nc2cc(-c3cccc(F)c3)nn2c(C)c1CCC(=O)NC(C)CCc1ccco1 (stereo not drawn) | -5 | 82* | -6 | -2 | -8 | 13
Clc1cnc(Nc2cccnc2)c(Cl)c1 | 3 | . | 0 | . | -2 | -8
Cc1nc2c3cc(F)ccc3n(Cc3ccccc3F)c2s1 | 7 | 11 | -1 | -9 | -2 | 3
CC1=C(C#N)C(=O)NC1(C)O (stereo not drawn) | . | . | . | . | 16 | 1
COc1ccc2c(c1)c(=O)oc1cc3occ(C(C)(C)C)c3cc12 | 5 | 87* | 2 | -6 | 0 | 6
Cc1ccc(NNC(=O)C(O)(c2cccc(C(F)(F)F)c2)c2cccc(C(F)(F)F)c2)cc1 | -1 | 107* | 0 | 6 | 0 | -10
O=C(Nc1ccc(/C=C/c2nc3ccccc3o2)cc1)c1cccc(C(F)(F)F)c1 | 12 | 93* | 3 | 3 | 1 | 1
Cc1ccc2[nH]c(=O)c(-c3nc4cc(C)ccn4c3NCc3ccco3)cc2c1 | -1 | 93* | 3 | -2 | 8 | -6
Cc1ccccc1CCN(C(=O)Cn1nnc2ccccc21)C(C(=O)NCC1CCCO1)c1nc2ccccc2n1C (stereo not drawn) | 1 | 82* | 0 | -7 | -4 | 4
Cc1ccc(CNc2nc3ccccc3s2)s1 | -8 | 74* | -4 | 5 | 4 | 4
CCCN1C(=O)/C(=C/c2c(NCCCOCC)nc3c(C)cccn3c2=O)SC1=S | . | 76* | . | -9 | 3 | 5

Screens (PubChem)
